Results reported in ChEMBL document CHEMBL3526009, “Breast cancer resistance protein (ABCG2) determines distribution of genistein phase II metabolites: reevaluation of the roles of ABCG2 in the disposition of genistein” (Drug Metab Dispos, 2012).

Tests used:
[1] = Stability in potassium phosphate buffer at pH 7.4 up to 4 hrs; format: physicochemical; conditions: pH 7.4, 4 h
In short: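 Negative control run under the blood-incubation conditions but in 50 mM potassium phosphate buffer, pH 7.4, instead of blood. Genistein glucuronides (G-7-G plus G-4′-G, with aglycone) or sulfates (G-7-S plus G-4′-S, with aglycone) held at 37°C in a shaking water bath up to 4 h. Sampled at 0, 60, 120 and 240 min and read by UPLC-MS/MS.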

Blood = experiment: Stability in Wistar rat blood at 3 uM up to 4 hrs by UPLC-MS/MS analysis; format: ADME, tissue-based
In short: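 Genistein glucuronide mixture (G-7-G plus G-4′-G, 3 μM) with 3.8 μM genistein incubated in fresh rat whole blood, 37°C shaking water bath. Sampled at 0, 60, 120 and 240 min. Reaction stopped with acetonitrile containing daidzein internal standard. Genistein and conjugates quantified by UPLC-MS/MS using multiple reaction monitoring. n = 3.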

[2] = Biliary excretion in BCRP-/- mouse treated with genistein measured after 2.5 hrs post intestinal perfusion by UPLC-MS/MS analysis; format: ADME, Bile; conditions: in vivo, other
In short: (§1)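 Gallbladder bile taken after 2.5 h of simultaneous small intestine/colon perfusion with 10 μM genistein (HBSS pH 7.4, 0.191 ml/min) in FVB or Bcrp1(−/−) mice (n = 4). Bile diluted 20-fold in HBSS, daidzein internal standard in acetonitrile added, dried and reconstituted. Genistein and conjugates quantified by UPLC-MS/MS.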

[3] = Biliary excretion in wild-type FVB mouse treated with genistein measured after 2.5 hrs post intestinal perfusion by UPLC-MS/MS analysis; format: ADME, Bile; conditions: in vivo, other; in short: as §1
[4] = Drug transport in human Caco2 cells assessed as basolateral excretion of compound treated with genistein at 10 uM after 4 hrs by UPLC-MS/MS analysis in presence of BCRP inhibitor Ko143; format: ADME, cell-based; conditions: caco-2, 4 h
In short: (§2)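 Caco-2 TC7 monolayers on 3 μm polycarbonate inserts, used 19–22 days post-seeding (TEER ≥460 Ω/cm2). Genistein 2 or 10 μM in HBSS pH 7.4 applied apically, ±5 μM Ko143 apically; sampling both sides at 0–4 h hourly with replacement, triplicate. Genistein and four conjugates plus intracellular amounts at 4 h by UPLC-MS/MS; mass balance versus dose added.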

[5] = Drug transport in human Caco2 cells assessed as basolateral excretion of compound treated with genistein at 2 uM after 4 hrs by UPLC-MS/MS analysis in presence of BCRP inhibitor Ko143; format: ADME, cell-based; conditions: caco-2, 4 h; in short: as §2

Row | Stability [1] | Stability (Blood) | Drug excretion [2] | Drug excretion [3] | Drug transport [4] | Drug transport [5] | SMILES
1 | Stable | Stable | metabolite_detected | metabolite_detected |  |  | O=C(O)[C@H]1O[C@@H](Oc2ccc(-c3coc4cc(O)cc(O)c4c3=O)cc2)[C@H](O)[C@@H](O)[C@@H]1O
2 | Stable | Stable |  |  | Active | Active | O=c1c(-c2ccc(OS(=O)(=O)O)cc2)coc2cc(O)cc(O)c12
